Data taken from ChEMBL document CHEMBL1123797, “Antianaphylactic benzophenones and related compounds” (1987).

What follows are compounds tested on Cavia porcellus (assay: Effect on bronchospasm in conscious sensitized guinea pig upon antigen challenge (herxheimer) at 25 mg/kg po dose). Settings: not given.
Assay type: functional, Bronchiole
How it was run: (§1)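 Modified Herxheimer test in conscious sensitized guinea pigs, 4-5 per group. Compound was given orally at 25, 50 or 100 mg/kg 2 or 4 h before antigen challenge. Some groups also received mepyramine 0.5 mg/kg sc 0.5 h before challenge. D = mean collapse time of treated/untreated controls; M+D = mean collapse time of compound+mepyramine/mepyramine-dosed controls.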
`CCc1ccc(O)c(C(=O)c2ccc(Cl)cc2)c1` was tested, and the “Time of dosing before antigen challenge.” value was 4 h.

Species on record: Cavia porcellus
Assay: Inhibition of histamine release from sensitized guinea pig chopped lung upon antigen challenge at 10 ug/mL.
Assay type: functional
Settings: not given
How it was run: (§2)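 Guinea pigs sensitized to ovalbumin; lungs taken 3 weeks later, perfused with Tyrode, chopped into 0.5-mm cubes. 100-mg aliquots in Tyrode were preincubated 5 min at 37 °C, then compound or Tyrode and ovalbumin (5 mg in 0.1 mL) were added. Incubation was 15 min at 37 °C with rocking, and supernatant was bioassayed. Unchallenged control gave spontaneous release. Values are % inhibition, mean of ≥4 samples; Student's t-test.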
In the case of `CCc1ccc([S+](C)[O-])c(C(=O)c2ccc(C)cc2)c1` (stereo not given), the Inhibition is reported as 3%.
With `Cc1cccc(C(=O)c2ccc(Cl)cc2)c1O` the Inhibition was 6%.
`CCc1ccc(O)c(/C(=N/O)c2ccc(Cl)cc2)c1` showed an Inhibition of 28%.
Work on `CCc1ccc(O)c(C(=O)c2ccc(Cl)cc2)c1` yielded an Inhibition of 3%.
`CCc1cccc(C(=O)c2ccc(Cl)cc2Cl)c1O` was tested, and the Inhibition was 8%.
With `CN1CCC(=C2c3ccccc3CC(=O)c3sccc32)CC1` [KETOTIFEN] the Inhibition was 37%.

Species on record: Cavia porcellus
Assay: Inhibition of slow reacting substance of anaphylaxis (SRS-A) release from sensitized guinea pig chopped lung upon antigen challenge at 10 ug/mL
Assay type: functional
Settings: not given
How it was run: as §2
`CCc1ccc([S+](C)[O-])c(C(=O)c2ccc(C)cc2)c1` (stereo not given) was tested, and the Inhibition was 40%.
Compound `Cc1cccc(/C(=N/O)c2ccccc2)c1O` has an Inhibition of 0%.
`Cc1cccc(C(=O)c2ccc(Cl)cc2)c1O` was tested, and the Inhibition was 36%.
In the case of `CCc1ccc(O)c(/C(=N/O)c2ccc(Cl)cc2)c1`, the Inhibition is reported as 51%.
With `CCc1ccc(O)c(C(=O)c2ccc(Cl)cc2)c1` the Inhibition was 51%.
`CCc1ccc(OC)c(C(O)c2ccc(Cl)cc2)c1` (stereo not given) was tested, and the Inhibition was 14%.
With `CCc1cccc(C(=O)c2ccc(Cl)cc2Cl)c1O` the Inhibition was 44%.
`CN1CCC(=C2c3ccccc3CC(=O)c3sccc32)CC1` [KETOTIFEN] showed an Inhibition of 38%.

Species on record: Cavia porcellus
Assay: Inhibition of slow reacting substance of anaphylaxis (SRS-A) release from sensitized guinea pig chopped lung upon antigen challenge.
Assay type: functional
Settings: not given
How it was run: as §2
Compound `CCc1ccc(O)c(S(=O)(=O)c2ccc(Cl)cc2)c1` has an Inhibition of 19%.
Compound `CCc1ccc(O)c(S(=O)(=O)c2ccccc2)c1` has an Inhibition of 0%.

These compounds were tested on Cavia porcellus (assay: Mean collapse time after pretreatment with compound and mepyramine divided by mean collapse time of mepyramine-dosed control animals at 100 mg/kg po dose). Settings: not given.
Assay type: functional
How it was run: as §1
Compound `CCc1ccc(O)c(C(=O)c2ccc(Cl)cc2)c1` has an Activity of 1.8.

What follows are compounds tested on Cavia porcellus (assay: Mean collapse time after pretreatment with compound and mepyramine divided by mean collapse time of mepyramine-dosed control animals at 2 mg/kg po dose). Settings: not given.
Assay type: functional
Compound `CN1CCC(=C2c3ccccc3CC(=O)c3sccc32)CC1` [KETOTIFEN] has an Activity of 3.1.

These compounds were tested on Cavia porcellus (assay: Mean collapse time after pretreatment with compound and mepyramine divided by mean collapse time of mepyramine-dosed control animals at 25 mg/kg po dose). Settings: not given.
Assay type: functional
How it was run: as §1
`CCc1ccc(O)c(C(=O)c2ccc(Cl)cc2)c1` was tested, and the Activity was 2.7.
Work on `CCc1ccc(OC)c(C(O)c2ccc(Cl)cc2)c1` (stereo not given) yielded an Activity of 2.7.

Each compound was assayed on Cavia porcellus (assay: Mean collapse time after pretreatment with compound divided by mean collapse time of untreated control animals at 100 mg/kg po dose). Settings: not given.
Assay type: functional
How it was run: as §1
Compound `CCc1ccc(O)c(C(=O)c2ccc(Cl)cc2)c1` has an Activity of 1.4.

Each compound was assayed on Cavia porcellus (assay: Mean collapse time after pretreatment with compound divided by mean collapse time of untreated control animals at 2 mg/kg po dose). Settings: not given.
Assay type: functional
Compound `CN1CCC(=C2c3ccccc3CC(=O)c3sccc32)CC1` [KETOTIFEN] has an Activity of 4.2.

The compounds below were run on Cavia porcellus (assay: Mean collapse time after pretreatment with compound divided by mean collapse time of untreated control animals at 25 mg/kg po dose). Settings: not given.
Assay type: functional
How it was run: as §1
`CCc1ccc(O)c(C(=O)c2ccc(Cl)cc2)c1` was tested, and the Activity was 0.8.
In the case of `CCc1ccc(OC)c(C(O)c2ccc(Cl)cc2)c1` (stereo not given), the Activity is reported as 0.8.

Each compound was assayed on Cavia porcellus (assay: Time of dosing of compound before antigen challenge in conscious sensitized guinea pig at 100 mg/kg po dose). Settings: not given.
Assay type: functional
How it was run: as §1
`CCc1ccc(O)c(C(=O)c2ccc(Cl)cc2)c1` was tested, and the Time was 2 h.

The compounds below were run on Cavia porcellus (assay: Time of dosing of compound before antigen challenge in conscious sensitized guinea pig at 50 mg/kg po dose). Settings: dose 25 mg/kg, in the assay text read “at 25 mg/kg po dose” for “at 50 mg/kg po dose”.
Assay type: functional
How it was run: as §1
`CCc1ccc(OC)c(C(O)c2ccc(Cl)cc2)c1` (stereo not given) was tested, and the Time was 2 h.

Species on record: Homo sapiens
Assay: Inhibition of Histamine mediator release form passively sensitized human lung upon antigen challenge at 10 ug/mL dose
Assay type: functional
Settings: not given
How it was run: (§3)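 Healthy human lung from carcinoma surgery was chopped into 0.5-mm cubes and passively sensitized 18 h at 18 °C with atopic serum from cocksfoot-pollen-allergic patients. Tissue was preincubated 5 min with compound, challenged with pollen extract (0.1 mL, 1000 noon units) and incubated as for guinea pig lung. Supernatant was bioassayed on guinea pig ileum, with mepyramine-treated (0.4 μg/mL) ileum for SRS-A. Values are % inhibition of mediator release.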
For `CCc1ccc([S+](C)[O-])c(C(=O)c2ccc(C)cc2)c1` (stereo not given), the Inhibition was 0%.
With `Cc1cccc(/C(=N/O)c2ccccc2)c1O` the Inhibition was 15%.
`Cc1cccc(C(=O)c2ccc(Cl)cc2)c1O` gave an Inhibition of 0%.
`CCc1ccc(O)c(/C(=N/O)c2ccc(Cl)cc2)c1` was tested, and the Inhibition was 0%.
Work on `CCc1ccc(O)c(C(=O)c2ccc(Cl)cc2)c1` yielded an Inhibition of 0%.
`CCc1cccc(C(=O)c2ccc(Cl)cc2Cl)c1O` gave an Inhibition of 60%.
With `CN1CCC(=C2c3ccccc3CC(=O)c3sccc32)CC1` [KETOTIFEN] the Inhibition was 23%.

Species on record: Homo sapiens
Assay: Inhibition of Histamine mediator release form passively sensitized human lung upon antigen challenge at 1 ug/mL dose
Assay type: functional
Settings: not given
How it was run: as §3
`CCc1ccc([S+](C)[O-])c(C(=O)c2ccc(C)cc2)c1` (stereo not given) showed an Inhibition of 0%.
`Cc1cccc(/C(=N/O)c2ccccc2)c1O` was tested, and the Inhibition was 8%.
Work on `CCc1ccc(O)c(/C(=N/O)c2ccc(Cl)cc2)c1` yielded an Inhibition of 0%.
Work on `CCc1ccc(O)c(C(=O)c2ccc(Cl)cc2)c1` yielded an Inhibition of 0%.
With `CCc1cccc(C(=O)c2ccc(Cl)cc2Cl)c1O` the Inhibition was 20%.
With `CN1CCC(=C2c3ccccc3CC(=O)c3sccc32)CC1` [KETOTIFEN] the Inhibition was 0%.

Species on record: Homo sapiens
Assay: Inhibition of Slow reacting substance of anaphylaxis (SRS-A) mediator release form passively sensitized human lung upon antigen challenge at 10 ug/mL dose
Assay type: functional
Settings: not given
How it was run: as §3
For `CCc1ccc([S+](C)[O-])c(C(=O)c2ccc(C)cc2)c1` (stereo not given), the Inhibition was 100%.
`Cc1cccc(/C(=N/O)c2ccccc2)c1O` was tested, and the Inhibition was 62%.
`Cc1cccc(C(=O)c2ccc(Cl)cc2)c1O` was tested, and the Inhibition was 100%.
In the case of `CCc1ccc(O)c(/C(=N/O)c2ccc(Cl)cc2)c1`, the Inhibition is reported as 91%.
In the case of `CCc1ccc(O)c(C(=O)c2ccc(Cl)cc2)c1`, the Inhibition is reported as 100%.
For `CCc1cccc(C(=O)c2ccc(Cl)cc2Cl)c1O`, the Inhibition was 100%.
Compound `CN1CCC(=C2c3ccccc3CC(=O)c3sccc32)CC1` [KETOTIFEN] has an Inhibition of 100%.

Species on record: Homo sapiens
Assay: Inhibition of Slow reacting substance of anaphylaxis (SRS-A) mediator release form passively sensitized human lung upon antigen challenge at 1 ug/mL dose
Assay type: functional
Settings: not given
How it was run: as §3
`CCc1ccc([S+](C)[O-])c(C(=O)c2ccc(C)cc2)c1` (stereo not given) gave an Inhibition of 75%.
For `Cc1cccc(/C(=N/O)c2ccccc2)c1O`, the Inhibition was 39%.
`Cc1cccc(C(=O)c2ccc(Cl)cc2)c1O` was tested, and the Inhibition was 100%.
Work on `CCc1ccc(O)c(/C(=N/O)c2ccc(Cl)cc2)c1` yielded an Inhibition of 93%.
Work on `CCc1ccc(O)c(C(=O)c2ccc(Cl)cc2)c1` yielded an Inhibition of 74%.
`CCc1cccc(C(=O)c2ccc(Cl)cc2Cl)c1O` showed an Inhibition of 85%.
`CN1CCC(=C2c3ccccc3CC(=O)c3sccc32)CC1` [KETOTIFEN] showed an Inhibition of 51%.

The compounds below were run on Cavia porcellus (assay: Time of dosing of compound before antigen challenge in conscious sensitized guinea pig at 2 mg/kg po dose). Settings: not given.
Assay type: functional
In the case of `CN1CCC(=C2c3ccccc3CC(=O)c3sccc32)CC1` [KETOTIFEN], the Time is reported as 2 h.
